Experimental findings from ChEMBL document CHEMBL4177653, “Identification of nitroimidazole-oxime derivatives targeting the polo-box domain of polo-like kinase 1” (Bioorg Med Chem, 2017) are described below.

Data set [1] has as its system MGC-803. The experiment in a line: Induction of apoptosis in human MGC803 cells assessed as necrotic cells at 0.01 uM after 24 hrs by Annexin V-FITC/propidium iodide staining-based flow cytometry (reference value: 0%). In kind it is functional. (In general: Flow cytometry measures light scatter and fluorescence of single cells or particles in a stream.)
The subject of data set [2] is MGC-803. Description: Induction of apoptosis in human MGC803 cells assessed as late apoptotic cells at 0.01 uM after 24 hrs by Annexin V-FITC/propidium iodide staining-based flow cytometry (reference value: 0%). Type of data set: functional.
The test system of data set [3] is MGC-803. Description: Induction of apoptosis in human MGC803 cells after 24 hrs by Annexin V-FITC/propidium iodide staining-based flow cytometry. Type of data set: functional, cell-based.
Data set [4] concerns MGC-803. Description: Induction of apoptosis in human MGC803 cells assessed as viable cells at 0.06 uM after 24 hrs by Annexin V-FITC/propidium iodide staining-based flow cytometry (reference value: 99.9%). In kind it is functional. The conditions noted are these: MGC-803, 24 h, read-out: Activity.
Data set [5] concerns HeLa. The experiment in a line: Antiproliferative activity against human HeLa cells after 72 hrs by MTT assay. Type of data set: functional, cell-based. Put shortly:
(§1)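 Cells kept in high-glucose DMEM with L-glutamine, 10% FBS, penicillin/streptomycin, at 37 °C and 5% CO2. Seeded in 96-well plates and preincubated 48 h. Compounds added at preset concentrations (6 wells each; erlotinib as positive reference) for 72 h. MTT in PBS (2.5 mg/mL) added for 4 h, formazan dissolved in DMSO, A570 read. IC50 is the concentration leaving 50% of cells surviving. Mean ± SD of three independent experiments in triplicate.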

Data set [6] relates to HepG2. Description: Antiproliferative activity against human HepG2 cells after 72 hrs by MTT assay. Type of data set: functional, cell-based. The following applies: HepG2, 72 h. In a few lines:
as §1

Data set [7] deals with MGC-803. The experiment in a line: Induction of apoptosis in human MGC803 cells assessed as necrotic cells at 0.06 uM after 24 hrs by Annexin V-FITC/propidium iodide staining-based flow cytometry (reference value: 0%). In kind it is functional.
Data set [8] deals with MGC-803. The experiment in a line: Induction of apoptosis in human MGC803 cells assessed as viable cells at 0.12 uM after 24 hrs by Annexin V-FITC/propidium iodide staining-based flow cytometry (reference value: 99.9%). In kind it is functional. The conditions noted are these: MGC-803, 24 h, read-out: Activity.
The test system of data set [9] is MGC-803. Description: Induction of apoptosis in human MGC803 cells assessed as early apoptotic cells at 0.06 uM after 24 hrs by Annexin V-FITC/propidium iodide staining-based flow cytometry (reference value: 0.1%). In kind it is functional.
Data set [10] has as its system MGC-803. The experiment in a line: Induction of apoptosis in human MGC803 cells assessed as early apoptotic cells at 0.12 uM after 24 hrs by Annexin V-FITC/propidium iodide staining-based flow cytometry (reference value: 0.1%). Type of data set: functional.
The test system of data set [11] is MGC-803. The experiment in a line: Induction of apoptosis in human MGC803 cells assessed as late apoptotic cells at 0.12 uM after 24 hrs by Annexin V-FITC/propidium iodide staining-based flow cytometry (reference value: 0%). Type of data set: functional.
Data set [12] deals with MGC-803. Description: Induction of apoptosis in human MGC803 cells assessed as viable cells at 0.01 uM after 24 hrs by Annexin V-FITC/propidium iodide staining-based flow cytometry (reference value: 99.9%). The following applies: MGC-803, 24 h, read-out: Activity. In kind it is functional.
Data set [13] in a line: Cytotoxicity against human 293T cells after 72 hrs by MTT assay. In kind it is cell-based. The following applies: HEK-293T cells. For orientation: Tetrazolium assays rely on reduction of a dye to a coloured formazan, in cell work by metabolically active cells.
Data set [14] relates to MGC-803. Description: Induction of apoptosis in human MGC803 cells assessed as late apoptotic cells at 0.06 uM after 24 hrs by Annexin V-FITC/propidium iodide staining-based flow cytometry (reference value: 0%). In kind it is functional.
Data set [15] relates to MGC-803. The experiment in a line: Induction of apoptosis in human MGC803 cells assessed as early apoptotic cells at 0.01 uM after 24 hrs by Annexin V-FITC/propidium iodide staining-based flow cytometry (reference value: 0.1%). In kind it is functional.
The subject of data set [16] is MCF7. Description: Antiproliferative activity against human MCF7 cells after 72 hrs by MTT assay. In kind it is functional, cell-based. The following applies: MCF7, 72 h. Put shortly:
as §1

Data set [17] relates to MGC-803. Description: Antiproliferative activity against human MGC803 cells after 72 hrs by MTT assay. Type of data set: functional, cell-based. The following applies: MGC-803, 72 h. Put shortly:
as §1

In data set [18] the test system is MGC-803. The experiment in a line: Induction of apoptosis in human MGC803 cells assessed as necrotic cells at 0.12 uM after 24 hrs by Annexin V-FITC/propidium iodide staining-based flow cytometry (reference value: 0%). Type of data set: functional.

Converted amounts (≈) assume the structure as drawn.

With `Cc1ccc(C(=O)O/N=C(/Cn2cc([N+](=O)[O-])nc2C)c2ccc(Br)cc2)cn1`, the Activity was 1.2% in data set [1]; 28.1% in [2]; “Dose-dependent effect” in data set [3]; 0.2% in [7]; 15.4% in data set [9]; 16.9% in data set [10]. Further, the Activity in data set [11] stood at 64.6%; in data set [14], 43.2%; in [15], 9.7%; in data set [18], 0.1%. Also, the viability at 0.06 µM in [4] amounted to 41.2%. Besides, the IC50 (usually the concentration that gives 50% inhibition) in [5] was determined as 0.86 µg/mL (≈ 1.88 µM); in [6], 0.75 µg/mL (≈ 1.64 µM); in data set [16], 0.72 µg/mL (≈ 1.57 µM); in data set [17], 0.005 µg/mL (≈ 0.0109 µM). The viability at 0.12 µM in [8] came out at 18.4%. In data set [12], the viability at 0.01 µM was 61%. Further, in data set [13], the midpoint of cytotoxicity, the CC50 at 72 h, lay at 8300 µg/mL (≈ 18100 µM).

With `Cc1nc([N+](=O)[O-])cn1C/C(=N/OC(=O)c1ccccc1Br)c1ccc(Br)cc1`, the half-maximal inhibitory concentration (IC50) was over 20 µg/mL in data set [5], 4.38 µg/mL (≈ 8.39 µM) in data set [6], 3.79 µg/mL (≈ 7.26 µM) in data set [16] and 2.63 µg/mL (≈ 5.04 µM) in data set [17]. Also, the CC50 (as a rule, the concentration that lowers cell viability or growth by half) at 72 h in [13] came to 150 µg/mL (≈ 287 µM).

`CC1=CC(=O)C(C(C)C)=CC1=O` [THYMOQUINONE]: in data set [13], half-maximal cytotoxicity (CC50 at 72 h) was put at 140 µg/mL (≈ 853 µM).

On to `COc1ccc(C(=O)O/N=C(/Cn2cc([N+](=O)[O-])nc2C)c2ccc(Br)cc2)cn1`, for which the IC50 in data set [5] came out at 2.35 µg/mL (≈ 4.95 µM); in [6], 0.92 µg/mL (≈ 1.94 µM); in data set [16], 0.89 µg/mL (≈ 1.88 µM); in [17], 0.03 µg/mL (≈ 0.0633 µM). The compound also had a half-maximal cytotoxic concentration (CC50) at 72 h in [13] of 980 µg/mL (≈ 2070 µM).

Take `Cc1cccc(C(=O)O/N=C(/Cn2cc([N+](=O)[O-])nc2C)c2ccc(Br)cc2)c1`: the IC50 was found to be 12.3 µg/mL (≈ 27 µM) in data set [5], 10.7 µg/mL (≈ 23.3 µM) in [6], 2.82 µg/mL (≈ 6.17 µM) in data set [16] and 3.25 µg/mL (≈ 7.11 µM) in data set [17]. Also, it took 1300 µg/mL (≈ 2840 µM) to reach half-maximal cytotoxicity in [13] (CC50 at 72 h).

As to `Cc1nc([N+](=O)[O-])cn1C/C(=N/OC(=O)c1cccc(Br)c1)c1ccc(Br)cc1`, the IC50 in data set [5] came out at 2.57 µg/mL (≈ 4.92 µM); in [6] it was 0.86 µg/mL (≈ 1.65 µM); in data set [16], 1.37 µg/mL (≈ 2.62 µM); in data set [17], 0.04 µg/mL (≈ 0.0766 µM). Moreover, the CC50 at 72 h in data set [13] was found to be 180 µg/mL (≈ 345 µM).

As to `Cc1nc([N+](=O)[O-])cn1C/C(=N/OC(=O)c1ccccc1[N+](=O)[O-])c1ccc(Br)cc1`, the IC50 in data set [5] was found to be 11.3 µg/mL (≈ 23.2 µM); in [6], 6.59 µg/mL (≈ 13.5 µM); in data set [16] it was 7.13 µg/mL (≈ 14.6 µM); in data set [17] it was 2.54 µg/mL (≈ 5.2 µM). In data set [13], this compound returned a CC50 at 72 h of 230 µg/mL (≈ 471 µM).

As to `Cc1nc([N+](=O)[O-])cn1C/C(=N/OC(=O)c1cccc(F)c1)c1ccc(Br)cc1`, the 50% inhibitory concentration (IC50) came out at 4.55 µg/mL (≈ 9.86 µM) in data set [5], 0.97 µg/mL (≈ 2.1 µM) in data set [6], 1.87 µg/mL (≈ 4.05 µM) in [16] and 0.21 µg/mL (≈ 0.455 µM) in data set [17]. Further, the CC50 at 72 h in data set [13] was 530 µg/mL (≈ 1150 µM).

Take `Cc1nc([N+](=O)[O-])cn1C/C(=N/OC(=O)c1cccnc1)c1ccc(Br)cc1`: the IC50 amounted to 1.51 µg/mL (≈ 3.4 µM) in data set [5], 0.73 µg/mL (≈ 1.64 µM) in data set [6], 0.78 µg/mL (≈ 1.76 µM) in data set [16] and 0.01 µg/mL (≈ 0.0225 µM) in data set [17]. Moreover, the CC50 at 72 h in [13] stood at 50 µg/mL (≈ 113 µM).

`Cc1nc([N+](=O)[O-])cn1C/C(=N/OC(=O)c1cccc(Cl)c1)c1ccc(Br)cc1`: the half-maximal inhibitory concentration (IC50) stood at 4.09 µg/mL (≈ 8.56 µM) in [5], 1.15 µg/mL (≈ 2.41 µM) in data set [6], 0.84 µg/mL (≈ 1.76 µM) in data set [16] and 0.18 µg/mL (≈ 0.377 µM) in data set [17]. The compound further showed a CC50 at 72 h in [13] of 700 µg/mL (≈ 1470 µM).

Take `Cc1ccccc1C(=O)O/N=C(/Cn1cc([N+](=O)[O-])nc1C)c1ccc(Br)cc1`: the IC50 in data set [5] was found to be 9.76 µg/mL (≈ 21.3 µM); in data set [6], 2.37 µg/mL (≈ 5.18 µM); in data set [16], 2.15 µg/mL (≈ 4.7 µM); in data set [17], 0.84 µg/mL (≈ 1.84 µM). In data set [13], this compound yielded a cytotoxic concentration (CC50) at 72 h of 3800 µg/mL (≈ 8310 µM).

Turning to `Cc1nc([N+](=O)[O-])cn1C/C(=N/OC(=O)c1ccccc1)c1ccc(Br)cc1`, the IC50 is over 20 µg/mL in data set [5], 14 µg/mL (≈ 31.5 µM) in data set [6], over 20 µg/mL in [16] and 3.66 µg/mL (≈ 8.26 µM) in data set [17]. The 50% cytotoxic concentration (CC50) at 72 h in data set [13] is 32000 µg/mL (≈ 72200 µM).
